Measurements from different studies.
Lines come from different studies, so protocols differ.
Target: Platelet-derived growth factor receptor beta (PDGFRB, Homo sapiens, UniProt P09619)

Oc1ccc(-c2nc(-c3ccncc3)c(-c3ccc(F)cc3)[nH]2)cc1
remaining signal (cell-free assay; 0.5 µM): 104%

Cn1nc(C(=O)NCc2ccc(C(=O)O)cc2)cc1-c1ccc2[nH]ccc2c1
remaining binding (cell-free assay, competition with immobilised ligand; 0.1 µM): 96%

CCN(CC)c1ccc(C2=NNC(=O)CC2C)cc1[N+](=O)[O-] (centres unmarked)
remaining activity (enzyme activity, inhibitor; 10 µM): 6%

Cc1ccc(NC(=O)c2ccc(C)c(C(F)(F)F)c2)cc1C#Cc1nn(C2CCC(O)CC2)c2ncnc(N)c12 (centres unmarked)
remaining signal (cell-free assay; 10 µM): 87%

CNC(=O)c1cc(Oc2ccc(NC(=O)Nc3ccc(Cl)c(C(F)(F)F)c3)cc2)ccn1
remaining signal (cell-free assay; 0.5 µM): 12%

Cc1ccc(Nc2nccc(N(C)c3ccc4c(C)n(C)nc4c3)n2)cc1S(N)(=O)=O
inhibition (enzyme activity, inhibitor; 10 µM): 97%

O=C(Nc1ccc(Oc2ccc(F)cc2)cc1)N1CCc2ncccc2[C@H]1c1ccc(F)cc1
remaining binding (cell-free assay, competition with immobilised ligand; 1 µM): 100%

CN(C)c1ccc(C=C2C(=O)Nc3ccccc32)cc1
remaining activity (enzyme activity, inhibitor; 0.5 µM): 85.8%

O=c1nc(-c2ccccn2)sc2ccccc12
remaining binding (cell-free assay, competition with immobilised ligand; 1 µM): 83%

O=C(CSc1nc2nccnc2c(=O)n1CCc1ccccc1)Nc1nccs1
inhibition (enzyme activity, inhibitor; 10 µM): 2%

CCN(CC)CCNC(=O)c1c(C)[nH]c(/C=C2\C(=O)Nc3ccc(Cl)cc32)c1C
remaining activity (enzyme activity, inhibitor; 0.5 µM): 9.28%

C=CC(=O)Nc1cc(Nc2nccc(Nc3cc(Cl)c(F)cc3C(C)(C)O)n2)c(OC)cc1N1CC[C@@H](N(C)C)C1
inhibition (enzyme activity, inhibitor; 1 µM): -2%

Cc1sc(C(=O)NC2COC2)cc1-n1cc(NC(=O)Nc2c(F)cccc2Cl)cn1
remaining activity (enzyme activity, inhibitor; 10 µM): 97.9%

COc1cc(Cl)c(C(=O)N[C@@H](CN[C@H]2CC[C@@H](N)CC2)Cc2ccc(C#N)cc2)cc1-c1ccc(CN[C@H](C)c2ccc(C)cc2)o1
remaining activity (enzyme activity, inhibitor; 1 µM): 95%

CCN(CC)CCNC(=O)c1c(C)[nH]c(/C=C2\C(=O)Nc3ccc(F)cc32)c1C
remaining signal (cell-free assay; 0.5 µM): 17.6%

CCCOc1ccc([C@H]2[C@H](C(=O)O)[C@@H](c3ccc4c(c3)OCO4)CN2CC(=O)Nc2c(CC)cccc2CC)cc1
remaining binding (cell-free assay, competition with immobilised ligand; 1 µM): 100%

CCCOc1ccc(OC)c(F)c1C(=O)c1ccc(C(=O)N[C@@H]2CNC[C@H]2NC(=O)c2ccc3[nH]ncc3c2)cc1
remaining activity (enzyme activity, inhibitor; 10 µM): 74%

COc1cc2ncnc(Nc3ccc(Oc4ccccc4)cc3C)c2cc1OC
inhibition (enzyme activity, inhibitor; 1 µM): 2%

Cc1[nH]c(/C=C2\C(=O)Nc3ccc(F)cc32)c(C)c1C(=O)N[C@H]1CCN(C(=O)N(C)C)C1
remaining activity (enzyme activity, inhibitor; 1 µM): 18%

O=C(Nc1cccnn1)N1CC(C/C=C/c2cncc(Oc3ccc(C(F)(F)F)cn3)n2)C1
remaining binding (cell-free assay, competition with immobilised ligand; 1 µM): 81%

CC(C)(C)c1nc2c(s1)c1nc(N)ncc1c1ccc(NS(=O)(=O)c3c(F)cccc3F)c(F)c12
remaining activity (enzyme activity, inhibitor, radiometric; 1 µM): 105%

O=C1NC(=O)c2cc(Nc3ccc(F)cc3)c(Nc3ccc(F)cc3)cc21
remaining signal (cell-free assay; 0.5 µM): 93.9%

Cc1cc(NC(=O)c2cccc3cc(-c4cccc5[nH]nc(N)c45)ccc23)ccc1F
activity vs control (enzyme activity, inhibitor; 0.1 µM): 101%

NS(=O)(=O)c1cc(NC(=O)Cc2ccccc2)ccc1Oc1cccc(Cl)c1
remaining binding (cell-free assay, competition with immobilised ligand; 1 µM): 76%

Fc1cccc(-n2cnc3c(NCc4nc5c(F)c(F)ccc5[nH]4)nc(N4CCOCC4)nc32)c1
binding vs control (binding, competition with immobilised ligand; 10 µM): 91%

Cn1cc(Cl)c2c(Oc3c(F)cc(Nc4cc(Cl)nc(N)n4)cc3F)ccnc21
remaining binding (cell-free assay, competition with immobilised ligand; 0.1 µM): 96%

Nc1ncnc2occ(-c3ccc(NC(=O)Nc4cc(C(F)(F)F)ccc4F)cc3)c12
remaining activity (enzyme activity, inhibitor; 20 µM): 0%

O=C1Nc2ccc(Cl)cc2C1=Cc1cc(Cl)c(O)c(Cl)c1
remaining signal (cell-free assay; 0.5 µM): 76.9%

Cn1nc(C(F)(F)F)cc1-c1cnc(N2CCc3cc(S(=O)(=O)Nc4c(F)cc(Cl)cc4F)cc(N4CCCC4=O)c32)nc1
remaining binding (cell-free assay, competition with immobilised ligand; 1 µM): 90%
